Holding throughout (type): functional
In experiment [1] the test system is Mammaliicoccus sciuri. As to the kind of experiment: Antimicrobial activity against mecA-deficient Staphylococcus sciuri assessed as resistant isolates. In a few lines:
(§1)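 Nasal S. sciuri isolates from the Indonesian population, grouped by presence of the S. aureus mecA and S. sciuri mecA genes. Susceptibility to the additional antibiotics was tested on the automated Vitek 2 system (AST-P549 card), and the number of resistant isolates in each group was counted.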

The subject of experiment [2] is Mammaliicoccus sciuri. Put plainly: Antimicrobial activity against mecA-positive Staphylococcus sciuri assessed as resistant isolates. Summed up: as §1
Experiment [3] concerns Mammaliicoccus sciuri. As to the kind of experiment: Antimicrobial activity against mecA-deficient Staphylococcus sciuri harboring staphylococcus aureus mecA gene assessed as resistant isolates. Summed up: as §1
Experiment [4] concerns Mammaliicoccus sciuri. Put plainly: Antimicrobial activity against mecA-positive Staphylococcus sciuri harboring staphylococcus aureus mecA gene assessed as resistant isolates. In a few lines:
as §1

This note sets out measurements from ChEMBL document CHEMBL1671763, “Nasal carriage of methicillin-resistant and methicillin-sensitive strains of Staphylococcus sciuri in the Indonesian population” (2010).

Consider `CN(C)[C@@H]1C(O)=C(C(N)=O)C(=O)[C@@]2(O)C(O)=C3C(=O)c4c(O)cccc4[C@@](C)(O)[C@H]3C[C@@H]12` [TETRACYCLINE], for which the Activity with Mammaliicoccus sciuri [1] is 11.1%; in the experiment with Mammaliicoccus sciuri [2], 5%; with Mammaliicoccus sciuri [3] it was 77.8%; in the experiment with Mammaliicoccus sciuri [4], 46.2%.
For the compound `CO[C@H]1/C=C/O[C@@]2(C)Oc3c(C)c(O)c4c(O)c(c(/C=N/N5CCN(C)CC5)c(O)c4c3C2=O)NC(=O)/C(C)=C\C=C\[C@H](C)[C@H](O)[C@@H](C)[C@@H](O)[C@@H](C)[C@H](OC(C)=O)[C@@H]1C` [RIFAMPIN], the Activity in the experiment on Mammaliicoccus sciuri [1] is 0%; in the experiment on Mammaliicoccus sciuri [2] it was 0%; with Mammaliicoccus sciuri [3], 11.1%; in the experiment with Mammaliicoccus sciuri [4] it was 15.4%.
Take `CN[C@H](CC(C)C)C(=O)N[C@H]1C(=O)N[C@@H](CC(N)=O)C(=O)N[C@H]2C(=O)N[C@H]3C(=O)N[C@H](C(=O)N[C@H](C(=O)O)c4cc(O)cc(O)c4-c4cc3ccc4O)[C@H](O)c3ccc(c(Cl)c3)Oc3cc2cc(c3O[C@@H]2O[C@H](CO)[C@@H](O)[C@H](O)[C@H]2O[C@H]2C[C@](C)(N)[C@H](O)[C@H](C)O2)Oc2ccc(cc2Cl)[C@H]1O` [VANCOMYCIN]: the Activity in the experiment with Mammaliicoccus sciuri [1], in the experiment on Mammaliicoccus sciuri [2], with Mammaliicoccus sciuri [3] and with Mammaliicoccus sciuri [4] was 0% in each case.
Regarding GENTAMICIN, the Activity came out at 0% in the experiment with Mammaliicoccus sciuri [1], 0% in the experiment on Mammaliicoccus sciuri [2], 55.5% with Mammaliicoccus sciuri [3] and 38.5% with Mammaliicoccus sciuri [4].
Take `CC[C@H]1OC(=O)[C@H](C)[C@@H](O[C@H]2C[C@@](C)(OC)[C@@H](O)[C@H](C)O2)[C@H](C)[C@@H](O[C@@H]2O[C@H](C)C[C@H](N(C)C)[C@H]2O)[C@](C)(O)C[C@@H](C)C(=O)[C@H](C)[C@@H](O)[C@]1(C)O` [ERYTHROMYCIN]: the Activity is given as 0% with Mammaliicoccus sciuri [1], 0% in the experiment on Mammaliicoccus sciuri [2], 33.3% in the experiment on Mammaliicoccus sciuri [3] and 23.1% in the experiment with Mammaliicoccus sciuri [4].
For the compound `CC(=O)O[C@H]1C[C@@]2(C)[C@@H](C[C@@H](O)[C@H]3[C@@]4(C)CC[C@@H](O)[C@@H](C)[C@@H]4CC[C@@]32C)/C1=C(\CCC=C(C)C)C(=O)O` [FUSIDIC ACID], the Activity is listed as 55.6% with Mammaliicoccus sciuri [1], 60% in the experiment on Mammaliicoccus sciuri [2], 44.4% with Mammaliicoccus sciuri [3] and 69.2% in the experiment on Mammaliicoccus sciuri [4].
The like results for `CCn1cc(C(=O)O)c(=O)c2cc(F)c(N3CCNCC3)cc21` [NORFLOXACIN] were, in that order, 0%, 0%, 66.7% and 15.4%.
